Measured values from ChEMBL document CHEMBL1126759, “Potent HIV protease inhibitors: the development of tetrahydrofuranylglycines as novel P2-ligands and pyrazine amides as P3-ligands” (J Med Chem, 1993).

What was measured:
[1] = biological target: Human immunodeficiency virus type 1 protease (Human immunodeficiency virus 1) (UniProt Q72874); assay: Tested for inhibitory concentration against spread of HIV-1 in MT-4 human T-lymphoid cells infected with IIIb isolate; type: functional, cell-based
Procedure, shortened: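 MT-4 cells grown in RPMI-1640 with 10% inactivated FBS, 4 mM glutamine and penicillin/streptomycin at 37 °C under CO2. Cells were pretreated 24 h with serially diluted compound (DMSO stock), then infected at 250 000 cells/mL, MOI 0.01. Compound was refreshed every 2–3 days. CIC was read by anti-HIV-1 immunofluorescence (complete block of spread, 7–24 days) or p24 ELISA (>95% reduction).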

[2] = biological target: Human immunodeficiency virus type 1 protease (Human immunodeficiency virus 1, UniProt Q72874); assay: Tested for inhibitory concentration against HIV-1 protease
[3] = biological target: Human immunodeficiency virus type 2 pol protein (Human immunodeficiency virus 2, UniProt P88142); assay: Tested for inhibitory concentration against HIV-2 protease; type: functional
Procedure, shortened: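 HIV-2 protease (ROD) purified the same way as HIV-1 protease, which was bacterially expressed; value reported as IC50.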

Human immunodeficiency virus type 2 pol protein, sequence (P88142 whole entry): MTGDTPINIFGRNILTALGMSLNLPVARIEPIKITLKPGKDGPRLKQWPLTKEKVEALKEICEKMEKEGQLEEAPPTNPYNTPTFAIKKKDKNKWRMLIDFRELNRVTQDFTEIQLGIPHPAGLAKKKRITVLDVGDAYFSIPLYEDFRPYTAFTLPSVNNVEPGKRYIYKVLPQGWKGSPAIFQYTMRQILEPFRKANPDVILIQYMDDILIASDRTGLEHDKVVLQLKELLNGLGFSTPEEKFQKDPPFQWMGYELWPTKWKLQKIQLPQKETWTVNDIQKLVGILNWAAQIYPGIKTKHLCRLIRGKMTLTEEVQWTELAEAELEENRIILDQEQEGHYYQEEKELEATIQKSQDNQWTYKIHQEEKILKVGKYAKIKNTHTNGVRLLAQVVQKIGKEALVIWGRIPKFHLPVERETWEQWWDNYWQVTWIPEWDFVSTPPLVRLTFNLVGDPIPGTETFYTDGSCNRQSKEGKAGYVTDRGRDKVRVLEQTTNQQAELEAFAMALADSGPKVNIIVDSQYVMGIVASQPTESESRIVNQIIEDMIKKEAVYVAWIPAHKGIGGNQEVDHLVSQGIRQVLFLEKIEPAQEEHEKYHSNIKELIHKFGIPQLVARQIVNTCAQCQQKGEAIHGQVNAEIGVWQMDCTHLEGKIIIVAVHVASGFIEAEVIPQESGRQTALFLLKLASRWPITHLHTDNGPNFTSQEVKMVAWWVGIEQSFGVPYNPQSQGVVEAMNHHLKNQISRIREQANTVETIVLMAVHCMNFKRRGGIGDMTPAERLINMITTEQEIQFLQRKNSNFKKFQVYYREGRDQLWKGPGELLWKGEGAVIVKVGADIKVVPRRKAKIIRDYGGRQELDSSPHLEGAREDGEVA

Row | SMILES | IC95 [1] [nM] | IC50 [2] [nM] | IC50 [3] [nM]
1 | CC(C)(C)NC(=O)[C@@H]1C[C@@H]2CCCC[C@@H]2CN1C[C@@H](O)[C@H](Cc1ccccc1)NC(=O)[C@@H](NC(=O)c1ccc2ccccc2n1)C1CCOC1 (stereo partly specified) | 8 | 0.054 | 0.24
2 | CN(C)c1nc(N)c(C(=O)N[C@H](C(=O)N[C@@H](Cc2ccccc2)[C@H](O)CN2C[C@H]3CCCC[C@H]3C[C@H]2C(=O)NC(C)(C)C)[C@H]2CCOC2)nc1Cl | 25 | 0.24 | 
3 | COC(=O)c1nc(Cl)c(N[C@H](C(=O)N[C@@H](Cc2ccccc2)[C@H](O)CN2C[C@H]3CCCC[C@H]3C[C@H]2C(=O)NC(C)(C)C)[C@H]2CCOC2)nc1N | 3 | 0.16 | 24.9
4 | CC(C)(C)NC(=O)[C@@H]1C[C@@H]2CCCC[C@@H]2CN1C[C@@H](O)[C@H](Cc1ccccc1)NC(=O)[C@@H](NC(=O)c1ccc2ccccc2n1)[C@@H]1CCOC1 | 100 | 5.4 | 
5 | CC(C)(C)NC(=O)[C@@H]1C[C@@H]2CCCC[C@@H]2CN1C[C@@H](O)[C@H](Cc1ccccc1)NC(=O)[C@@H](NC(=O)c1ccc2ccccc2n1)C1CCCC1 |  | 2.6 | 
6 | CC(C)(C)NC(=O)[C@@H]1C[C@@H]2CCCC[C@@H]2CN1C[C@@H](O)[C@H](Cc1ccccc1)NC(=O)[C@@H](NC(=O)c1ccc2ccccc2n1)[C@@H]1CCSC1 | > 200 | 3.3 | 
7 | CC(C)(C)NC(=O)[C@@H]1C[C@@H]2CCCC[C@@H]2CN1C[C@@H](O)[C@H](Cc1ccccc1)NC(=O)[C@@H](NC(=O)c1ccc2ccccc2n1)[C@H]1CCS(=O)(=O)C1 |  | 0.5 | 
8 | CC(C)[C@H](NC(=O)c1cnc2ccccc2n1)C(=O)N[C@@H](Cc1ccccc1)[C@H](O)CN1C[C@H]2CCCC[C@H]2C[C@H]1C(=O)NC(C)(C)C |  | 0.39 | 
9 | CC(C)[C@H](NC(=O)c1ccc2ccccc2n1)C(=O)N[C@@H](Cc1ccccc1)[C@H](O)CN1C[C@H]2CCCC[C@H]2C[C@H]1C(=O)NC(C)(C)C | 100 | 0.7 | 3.2
10 | CC(C)(C)NC(=O)[C@@H]1C[C@@H]2CCCC[C@@H]2CN1C[C@@H](O)[C@H](Cc1ccccc1)NC(=O)[C@@H](NC(=O)c1ccc2ccccc2n1)[C@H]1CCSC1 | 50 | 0.6 | 
11 | CC(C)(C)NC(=O)[C@@H]1C[C@@H]2CCCC[C@@H]2CN1C[C@@H](O)[C@H](Cc1ccccc1)NC(=O)[C@@H](NC(=O)c1cnccn1)[C@H]1CCOC1 |  | 2.83 | 
12 | CN(C)c1ncc(C(=O)N[C@H](C(=O)N[C@@H](Cc2ccccc2)[C@H](O)CN2C[C@H]3CCCC[C@H]3C[C@H]2C(=O)NC(C)(C)C)[C@H]2CCOC2)nc1Cl | 12 | 0.06 | 
13 | CC(C)(C)NC(=O)[C@@H]1C[C@@H]2CCCC[C@@H]2CN1C[C@@H](O)[C@H](Cc1ccccc1)NC(=O)[C@H](CC(N)=O)NC(=O)c1ccc2ccccc2n1 | 22 |  | 0.5
14 | CC(C)(C)NC(=O)[C@@H]1C[C@@H]2CCCC[C@@H]2CN1C[C@@H](O)[C@H](Cc1ccccc1)NC(=O)[C@@H](NC(=O)c1ccc2ccccc2n1)[C@@H]1CCS(=O)(=O)C1 |  | 39 | 
15 | CC(C)(C)NC(=O)[C@@H]1C[C@@H]2CCCC[C@@H]2CN1C[C@@H](O)[C@H](Cc1ccccc1)NC(=O)[C@@H](NC(=O)c1cnc2ccccc2n1)[C@H]1CCOC1 | 12 | 0.12 | 
16 | CC(C)(C)NC(=O)[C@@H]1C[C@@H]2CCCC[C@@H]2CN1C[C@@H](O)[C@H](Cc1ccccc1)NC(=O)[C@@H](NC(=O)c1cc(=O)c2ccccc2o1)[C@H]1CCOC1 | 25 | 0.11 | 
17 | CC(C)[C@H](NC(=O)c1cc(=O)c2ccccc2o1)C(=O)N[C@@H](Cc1ccccc1)[C@H](O)CN1C[C@H]2CCCC[C@H]2C[C@H]1C(=O)NC(C)(C)C | 25 | 0.15 | 
18 | CC(C)(C)NC(=O)[C@@H]1C[C@@H]2CCCC[C@@H]2CN1C[C@@H](O)[C@H](Cc1ccccc1)NC(=O)[C@@H](NC(=O)c1ccc2ccccc2n1)C1CCOCC1 |  | 67.9 | 
19 | CN1CCN(c2ncc(C(=O)N[C@H](C(=O)N[C@@H](Cc3ccccc3)[C@H](O)CN3C[C@H]4CCCC[C@H]4C[C@H]3C(=O)NC(C)(C)C)[C@H]3CCOC3)nc2Cl)CC1 | 12 | 0.071 | 0.18
